Hits are enriched below; roughly 2.9% of the tested compounds scored in any of these assays.
ATG4B inhibitor – ATG4B (human) cysteine protease inhibition; Q9Y4P1; ATG4B cleavage of LC3-PLA2, NBD-HPC fluorescence, 1 h; inhibition, % at 8.33 µM; 340,000 tested, 0.51% active; in the data active = inhibition above about 40%
MEKK3 PB1 HTS – MEKK3-MEK5 PB1 interaction, increase or decrease | Q99759 | bead-based flow cytometry, Alexa488-MEK5 binding to MEKK3; actives lie on both sides; 0 = blocked by unlabeled MEK5, 100 = vehicle | binding response (% of control), % at 10 µM | 290,000 tested, 1.4% active | AID 1529;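 active = binding response more than 3 SD above or below the average of its plate-row segment, actives on both sides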;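 also: Alexa488 bead fluorescence after subtracting the streptavidin-only scavenger bead signal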
Target sequence (Q99759 whole entry, looked up): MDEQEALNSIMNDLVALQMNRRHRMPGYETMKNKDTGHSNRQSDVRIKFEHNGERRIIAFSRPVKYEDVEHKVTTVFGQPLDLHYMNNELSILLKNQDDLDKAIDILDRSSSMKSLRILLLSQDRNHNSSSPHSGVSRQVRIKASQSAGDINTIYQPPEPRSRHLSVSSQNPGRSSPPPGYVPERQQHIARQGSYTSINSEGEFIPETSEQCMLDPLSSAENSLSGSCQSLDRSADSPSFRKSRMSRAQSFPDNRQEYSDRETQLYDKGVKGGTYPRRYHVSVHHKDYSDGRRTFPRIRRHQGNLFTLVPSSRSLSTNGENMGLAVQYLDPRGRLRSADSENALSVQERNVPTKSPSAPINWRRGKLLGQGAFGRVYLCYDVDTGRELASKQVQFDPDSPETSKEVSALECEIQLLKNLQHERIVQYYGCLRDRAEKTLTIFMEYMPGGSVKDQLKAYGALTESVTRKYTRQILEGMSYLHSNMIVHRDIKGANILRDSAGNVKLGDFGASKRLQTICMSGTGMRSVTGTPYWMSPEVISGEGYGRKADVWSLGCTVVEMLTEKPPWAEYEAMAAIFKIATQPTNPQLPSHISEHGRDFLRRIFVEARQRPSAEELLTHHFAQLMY
Beta2AR agonist – agonists of human beta-2 adrenergic receptor inducing internalization. Am2.2-beta2AR cells, FAP receptor internalization, flow cytometry. 340,000 tested, 0.43% active. response, % (concentration not given with the values). P07550;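 active = response above a set limit, near 3 SD of response in nonfluorescent compounds, cut at about 42% in these data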
Dynein transport – blocks dynein driven cargo transport along microtubules. 3617.4 mouse cells, GR-EGFP nuclear translocation imaging; test concentration mostly 20 µM; stimulated with dexamethasone, 1 µM; hits give low values. z-score, hits read low. 220,000 tested, 0.47% active. AID 1381;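 active = plate z-score of nuclear minus cytoplasmic receptor signal below a set negative limit, without overly bright fluorescence or cell loss, cut at about -3.5 in these data, passing the limit was not always enough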;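 also: z-score of nuclear minus cytoplasmic ring GR-EGFP intensity difference per well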
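Buffer or medium: tet-free, stripped-serum medium; Also added: dexamethasone, 1.0 µM final; Technique: high-content fluorescence imaging after fixation; Times: 48 h induction, 1 h compound, 30 min dex at 37 °C; Read-out: per-cell GR-EGFP intensity, nucleus versus surrounding cytoplasmic ring, well-averaged.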
MEKK2 WT-MEK5 – raises or lowers MEK5 binding to wildtype human MEKK2 PB1 domain | Q9Y2U5 | bead flow cytometry, Alexa488-MEK5 binding to MEKK2 WT; actives lie on both sides | binding response (% of control), % at 10 µM | 290,000 tested, 1.1% active | AID 1531; in the data active = binding response below about 67% or above about 130%
MEKK2 mut-MEK5 – signal of MEK5 binding to mutant human MEKK2 PB1 domain; bead flow cytometry, Alexa488-MEK5 binding to MEKK2 mutant; percent response, % at 10 µM; 290,000 tested, 0.35% active; in the data active = percent response above about 24%, passing the limit was not always enough
MEKK2wt confirm – raises or lowers MEK5 binding to wildtype human MEKK2, retest | shares compounds with MEKK3 PB1 HTS | bead flow cytometry, Alexa488-MEK5 binding to MEKK2 WT; actives lie on both sides | 5,900 tested, 2.4% active | binding response (% of control), % at 10 µM; in the data active = binding response below about 16% or above about 210%; inactive = in between
MEKK2mut confirm – signal of MEK5 binding to mutant human MEKK2, retest; percent response, % at 10 µM; shares compounds with MEKK3 PB1 HTS; bead flow cytometry, Alexa488-MEK5 binding to MEKK2 mutant; 5,900 tested, 2% active; in the data active = percent response mostly above about 71%, no sharp cut-off; inactive = mostly below about 38%;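 also: higher means compound restores mutant binding toward wildtype level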
MEKK3 confirm – confirmation of inhibitors of MEK5 binding to human MEKK3; 5,900 tested, 1.8% active; AID 1894; bead flow cytometry, Alexa488-MEK5 binding to MEKK3; hits give low values; binding response (% of control), % at 10 µM; shares compounds with MEKK3 PB1 HTS;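 active = binding response below 72% of control, or above a set upper limit, though filed actives all read lower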;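 also: 100% = DMSO only wells and 0% = binding blocked by excess unlabeled MEK5; lower values mean stronger disruption of MEK5 binding to MEKK3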
The depositor's hits bear a star; nt = not tested or not shown; [ ] = another dose, or the depositor's remark.

SMILES	ATG4B inhibitor	MEKK3 PB1 HTS	Beta2AR agonist	Dynein transport	MEKK2 WT-MEK5	MEKK2 mut-MEK5	MEKK2wt confirm	MEKK2mut confirm	MEKK3 confirm
O=C(c1ccccc1)c1coc2ccc(O)c(Cl)c12	4.2	76.0	-15.2	-0.581	86.0	-6.0	nt	nt	nt
COc1ccc2cc3c(N)nn(C(=O)c4ccccc4[N+](=O)[O-])c3nc2c1	-7.5	72.0*[inhibitor]	8.4	0.183	98.0	-1.0	95.0	-3.0	97.0
Cc1nc2c3ccccc3nc(NNC(=O)CCC(=O)NCCC(C)C)n2n1	1.3	130.0*	7.2	0.448	109.0	0.0	99.0	-5.0	101.0
CCN1CCc2nc(NC(=O)CC(c3ccccc3)c3ccccc3)sc2C1	-14.8	109.0	2.3	0.54	183.0*	44.0*	194.0	51.0	110.0
O=C(Cn1c(O)c(/C=C2\C=Nc3ccccc32)sc1=O)Nc1ccc2c(c1)OCO2	19.1	79.0*[inhibitor]	6.8	-0.0665	80.0	-4.0	104.0	12.0	102.0
COc1ccc(CNCC(O)(c2ccc(Cl)cc2)c2ccc(Cl)cc2)cc1	-7.5	105.0	25.2	-1.01	154.0*	10.0	167.0	26.0	106.0
CCc1ccc2nc(N(CCCN(C)C)C(=O)c3ccc(C(=O)c4ccccc4)cc3)sc2c1	12.7	104.0	24.0	nt	186.0*	32.0*	205.0	64.0	109.0
COC(=O)NCN1C(=O)C2C3C=CC(C3)C2C1=O (stereo unspecified)	-1.6	104.0	2.2	-0.23	110.0	6.0	nt	nt	nt
OCC1(Cc2cccc(Cl)c2)CCCN(Cc2cnn(-c3ccccc3)c2)C1 (stereo unspecified)	4.1	94.0	3.6	-0.115	140.0*	24.0	130.0	20.0	103.0
COc1cc(/C=C/C(=O)OCC(=O)Nc2cc(C)on2)ccc1OCC#N	-5.3	nt	5.6	nt	nt	nt	nt	nt	nt
O=C(O)c1cccc(NC(=O)c2ccc3c(c2)C(=O)N(c2ccccc2)C3=O)c1	4.1	102.0	2.5	nt	103.0	-1.0	nt	nt	nt
Cc1cccc(NC(=O)Cn2c([N+](=O)[O-])cnc2C)c1C	nt	136.0*	nt	1.03	112.0	1.0	104.0	0.0	104.0
CC(C)N(Cc1nc(-c2ccccc2)no1)C(=O)C(C)(C)C	5.3	99.0	-3.5	-0.97	101.0	1.0	nt	nt	nt
COc1ccc(-c2csc(N(CCCN(C)C)C(=O)c3ccccc3Cl)n2)cc1	2.1	107.0	8.2	nt	138.0*	28.0*	167.0	70.0*	102.0
Fc1ccc(COc2ccc(Br)cc2CNCc2ccncc2)cc1	-4.4	100.0	-14.6	-0.243	114.0	17.0	nt	nt	nt
C=CCSc1nnc2c(n1)OC(c1cccnc1)Nc1ccccc1-2 (stereo unspecified)	-1.5	101.0	1.0	-0.483	104.0	3.0	nt	nt	nt
COc1ccc(CCNC(=O)C(=O)NCc2ccccn2)cc1	-4.8	135.0*	0.1	-0.397	117.0	5.0	98.0	-7.0	98.0
Cc1cccc(N=C2NC(=O)/C(=C/C=C/c3ccco3)S2)c1	27.7	64.0*[inhibitor]	2.8	-1.29	91.0	-2.0	84.0	-14.0	94.0
COCCN1CCC(CNCc2cn[nH]c2-c2ccc(C)c(C)c2)C1 (stereo unspecified)	4.8	100.0	2.2	1.7	161.0*	31.0	159.0	43.0	114.0
CC(C)(C)OC(=O)C[C@H]1C/C=C\C[C@@H](CC(=O)N[C@@H](CO)Cc2ccccc2)C(=O)N2CCC[C@@H]2COC1=O	-13.3	nt	-6.2	nt	nt	nt	nt	nt	nt
COc1ccc(OC)c(/C(O)=C/C(=O)C(=O)Nc2cc(C)cc(C)c2)c1	-15.5	126.0*	0.8	-0.371	120.0	4.0	96.0	-5.0	97.0
CCCCn1c(N)c(N(CC(C)C)C(=O)c2ccc(F)c(S(=O)(=O)N3CCOCC3)c2)c(=O)[nH]c1=O	-3.2	nt	-4.0	nt	nt	nt	nt	nt	nt
CCOc1c(Br)cc(C(N)=O)cc1OC	1.4	93.0	3.7	-1.66	94.0	-7.0	nt	nt	nt
O=C1COc2ccc(C(=O)COC(=O)c3ccc(F)cc3Cl)cc2N1	-2.1	nt	-2.3	nt	nt	nt	nt	nt	nt
O=C(O)CC/C(=N/Nc1ccc([N+](=O)[O-])cc1)C(=O)O	1.3	75.0*[inhibitor]	4.1	0.828	71.0	-26.0	101.0	-2.0	100.0
SMILES	ATG4B inhibitor	MEKK3 PB1 HTS	Beta2AR agonist	Dynein transport	MEKK2 WT-MEK5	MEKK2 mut-MEK5	MEKK2wt confirm	MEKK2mut confirm	MEKK3 confirm
CCn1ccnc1CNCc1cn(-c2cc(C)ccc2C)nc1-c1ccccc1	14.6	97.0	-10.8	2.05	112.0	7.0	nt	nt	nt
CN(C)c1ccc(/C=N\Nc2nc(-c3ccccc3)cc(=O)[nH]2)cc1	-8.2	59.0*[inhibitor]	-3.6	0.845	97.0	-1.0	91.0	-12.0	90.0
COc1ccc(CC(NC(C)=O)C(=O)NC2CCN(C(=O)c3ccc([N+](=O)[O-])cc3)CC2)cc1OC (stereo unspecified)	-4.7	96.0	-2.6	-0.442	100.0	-3.0	nt	nt	nt
O=C(O)CCC(=O)c1ccc2sc3ccccc3c2c1	1.9	nt	-4.2	nt	nt	nt	nt	nt	nt
Cc1ccc(NS(=O)(=O)c2ccc(C)c(C(=O)Nc3ccc(S(=O)(=O)Nc4onc(C)c4C)cc3)c2)cc1	-19.7	nt	-5.8	nt	nt	nt	nt	nt	nt
C/C(=N\NC(=O)CNC(=O)C(c1ccccc1)c1ccccc1)c1ccccc1	-8.5	100.0	-4.6	-0.766	101.0	9.0	nt	nt	nt
COc1ccc(OC)c(NC(=O)c2cc3ccccc3cc2OC)c1	-15.7	103.0	-9.7	nt	106.0	28.0*	109.0	4.0	104.0
CN(C)CCN1C(=O)c2oc3ccccc3c(=O)c2C1c1ccc(F)cc1 (stereo unspecified)	-3.1	2.0*[inhibitor]	-5.8	-0.625	-1.0*[inhibitor]	-26.0	110.0	14.0	105.0
O=C(NCc1ccncc1)c1ccc(Cn2cc(C(F)(F)F)ccc2=O)cc1	-3.1	67.0	-4.1	-0.557	74.0	-15.0	nt	nt	nt
Clc1ccc(OCCCCN2CCCCC2)cc1	5.2	101.0	-7.5	nt	106.0	2.0	nt	nt	nt
Nc1c(N(CCO)C(=O)COc2ccc(Cl)cc2)c(=O)[nH]c(=O)n1Cc1ccccc1	0.8	131.0*	-2.5	-0.214	98.0	-1.0	98.0	9.0	101.0
O=C(NCc1cccnc1)c1ccc(Cn2cc(C(F)(F)F)ccc2=O)cc1	-0.8	69.0*[inhibitor]	-4.4	-0.358	81.0	-32.0	97.0	0.0	97.0

From PubChem
